According to ChEMBL document CHEMBL1122937, “[(Aminomethyl)arloxy]acetic acid esters. A new class of high-ceiling diuretics. 3. Variation in the bridge between the aromatic rings to complete mapping of the receptor” (J Med Chem, 1985):
Active and inactive are the calls of the source. The rule behind the calls is not given here.

Tests used:
[1] = pKa value was evaluated; assay type: physicochemical
Summary of the method: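 UV absorption spectra were recorded in a buffer series spanning the pH range from fully protonated to fully deprotonated phenolic OH. Absorbance vs pH curves were fit by nonlinear regression, solving for the extinction coefficients of both forms and the pKa. For the amine pKa the buffers were extended to pH 12.0.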

Rattus norvegicus [2] = assay: Natriuretic potency expressed as oral dose necessary to produce an excretion of 2 mequiv of Na+/kg in the rat urine during the 4 hr period after dosing; assay type: functional
Summary of the method: (§1)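 Rats were dosed orally in dose–response experiments. Urine volume, Na+, K+ and Cl- were measured. ED2 is the oral dose in mg/kg giving excretion of 2 mequiv Na+/kg in urine over the 4 h after dosing.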

[3] = Distribution coefficient in octanol-pH 7.0 phosphate buffer was measured at room temperature; assay type: physicochemical
Rattus norvegicus [4] = assay: Natriuretic potency expressed as oral dose necessary to produce an excretion of 2 mequiv of Na+/kg in the rat urine during the 4 h period after dosing; Inactive.; assay type: functional, organism-based; summary of the method: as §1
Rattus norvegicus [5] = assay: Natriuretic potency expressed as oral dose necessary to produce an excretion of 2 mequiv of Na+/kg in the rat urine during the 4 hr period after dosing; Inactive; assay type: functional, organism-based; summary of the method: as §1

Row | SMILES | pKa [1] | ED2 (Rattus norvegicus [2]) [mg/kg] | logD [3] | ED2 (Rattus norvegicus [4]) | ED2 (Rattus norvegicus [5])
1 | CCOC(=O)COc1ccc(C(=O)c2ccc(O)c(CN)c2)c(Cl)c1Cl.Cl | 6.38 | 2.5 | 1.41 | – | –
2 | CCOC(=O)COc1ccc(C(=O)c2ccc(O)c(CN)c2)cc1 | 7.34 | – | 0.3 | – | –
3 | CCOC(=O)COc1ccc(S(=O)(=O)c2ccc(O)c(CN)c2)c(Cl)c1Cl | 6.67 | – | 1.25 | inactive | –
4 | CCOC(=O)COc1ccc(-c2ccc(O)c(CN)c2)c(Cl)c1Cl | – | – | – | – | inactive
5 | CCOC(=O)COc1ccc(Cc2ccc(O)c(CN)c2)c(Cl)c1Cl.Cl | 8.73 | 7.5 | 1.66 | – | –
6 | CCOC(=O)COc1ccc2c(-c3ccc(O)c(CN)c3)noc2c1Cl.Cl | – | 35 | – | – | –
7 | CCOC(=O)COc1ccc(Sc2ccc(O)c(CN)c2)c(Cl)c1Cl.Cl | – | 1 | – | – | –
8 | CCOC(=O)COc1ccc(Oc2ccc(O)c(CN)c2)c(Cl)c1Cl.Cl | 8.55 | 0.8 | 1.82 | – | –
9 | CCOC(=O)COc1ccc(C(=O)Nc2ccc(O)c(CN)c2)c(Cl)c1Cl | – | – | – | – | inactive
10 | COC(=O)COc1ccc([S+]([O-])c2ccc(O)c(CN)c2)c(Cl)c1Cl.Cl (stereo unspecified) | – | 16.3 | – | – | –
11 | CCOC(=O)COc1ccc(C(=O)C(=O)c2ccc(O)c(CN)c2)c(Cl)c1Cl | – | – | – | – | inactive
12 | CCOC(=O)COc1ccc(COc2ccc(O)c(CN)c2)c(Cl)c1Cl | – | – | – | – | inactive
